Consider four compounds from ChEMBL document CHEMBL1143625, “Bisphosphonate inhibitors of Toxoplasma gondi growth: in vitro, QSAR, and in vivo investigations” (J Med Chem, 2005).

Data set [1] has as its system HFF. The data set can be described thus: Inhibitory concentration against the growth of Toxoplasma gondii overexpressing FPPS enzyme in human foreskin fibroblast monolayer cells; (control = 2.2 uM, experiment 1). It is filed as functional, cell-based. Put shortly: (§1)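 FPPS-overexpressing T. gondii line: 2F clone tachyzoites (beta-galactosidase) electroporated with 50 µg ptubTgFPPS-FLAG/sagCAT. Stable lines were selected with 20 µM chloramphenicol and cloned by limiting dilution, giving 4-5-fold more FPPS by Western blot. Assay: compounds serially diluted in medium on confluent HFF; 10^4 tachyzoites/mL (filtered 3 µm, needle-passed); 48 h at 37 °C. Lysis, then CPRG read at 570 nm; IC50 from rectangular hyperbolic fit of % inhibition.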

In data set [2] the test system is HFF. The data set can be described thus: Inhibitory concentration against the growth of Toxoplasma gondii overexpressing FPPS enzyme in human foreskin fibroblast monolayer cells; (control = 2.5 uM, experiment 2). Format: functional, cell-based. Put shortly:
as §1

The nature of data set [3]: In vitro inhibitory concentration against the growth of Toxoplasma gondii in human foreskin fibroblast monolayer cells (HFF cells). It is filed as functional, cell-based. Put shortly:
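T. gondii 2F clone tachyzoites expressing β-galactosidase, kept in HFF in DMEM with 10% FBS, 2 mM glutamine and 1 mM pyruvate. Confluent HFF monolayers were given serially diluted drug in medium, then 10^4 filtered, needle-passed tachyzoites/mL, and held 48 h at 37 °C. Cells were lysed at 50 °C, and CPRG turnover was read at 570 nm. IC50 came from a hyperbolic fit of % inhibition against concentration.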

The test system of data set [4] is HFF. Nature of the data set: Inhibitory concentration against the growth of Toxoplasma gondii overexpressing FPPS enzyme in human foreskin fibroblast monolayer cells; (control = 2.4 uM, experiment 3). It is filed as functional, cell-based. Put shortly:
as §1

Data set [5] concerns KB. The data set can be described thus: Lethal dose required to inhibit the growth of human KB (nasopharyngeal carcinoma) cell line. It is filed as functional. Conditions: read-out: LD50 (the source's name).
For data set [6], the system named is HFF. Nature of the data set: Inhibitory concentration against the growth of Toxoplasma gondii overexpressing FPPS enzyme in human foreskin fibroblast monolayer cells; (control = 0.28 uM, experiment 3). It is filed as functional, cell-based. Put shortly: as §1
Data set [7] is described as follows: Therapeutic index (TI) value as ratio of lethal dose (LD50) to the inhibitory concentration (IC50). Format: cell-based. The note with it: human, KB cells; read-out: TI.
In data set [8] the test system is HFF. Nature of the data set: Inhibitory concentration against the growth of Toxoplasma gondii overexpressing FPPS enzyme in human foreskin fibroblast monolayer cells; (control = 0.30 uM, experiment 2). Format: functional, cell-based. Put shortly:
as §1

Data set [9] relates to HFF. The data set can be described thus: Inhibitory concentration against the growth of Toxoplasma gondii overexpressing FPPS enzyme in human foreskin fibroblast monolayer cells; (control = 0.12 uM, experiment 1). It is filed as functional, cell-based. Put shortly: as §1
Data set [10] relates to HFF. Nature of the data set: Inhibitory concentration against the growth of Toxoplasma gondii overexpressing FPPS enzyme in human foreskin fibroblast monolayer cells; (control = 0.15 uM, experiment 2). It is filed as functional, cell-based. Put shortly:
as §1

The test system of data set [11] is HFF. The data set can be described thus: Inhibitory concentration against the growth of Toxoplasma gondii overexpressing FPPS enzyme in human foreskin fibroblast monolayer cells; (control = 0.62 uM, experiment 1). Format: functional, cell-based. Put shortly:
as §1

The subject of data set [12] is HFF. Nature of the data set: Inhibitory concentration against the growth of Toxoplasma gondii overexpressing FPPS enzyme in human foreskin fibroblast monolayer cells; (control = 0.55 uM, experiment 3). It is filed as functional, cell-based. Put shortly: as §1
The subject of data set [13] is HFF. The data set can be described thus: Inhibitory concentration against the growth of Toxoplasma gondii overexpressing FPPS enzyme in human foreskin fibroblast monolayer cells; (control = 0.60 uM, experiment 1). It is filed as functional, cell-based. Put shortly:
as §1

Data set [14] has as its system HFF. Nature of the data set: Inhibitory concentration against the growth of Toxoplasma gondii overexpressing FPPS enzyme in human foreskin fibroblast monolayer cells; (control = 0.79 uM, experiment 3). It is filed as functional, cell-based. Put shortly:
as §1

The test system of data set [15] is HFF. Nature of the data set: Inhibitory concentration against the growth of Toxoplasma gondii overexpressing FPPS enzyme in human foreskin fibroblast monolayer cells; (control = 1.1 uM, experiment 2). It is filed as functional, cell-based. Put shortly: as §1

For orientation: IC50 means the concentration at which inhibition is half-maximal. A higher IC50 goes with lower potency. With `CCCCCCCCC(O)(P(=O)(O)O)P(=O)(O)O`, the IC50 amounted to 3300 nM in data set [1], 5800 nM in data set [2], 2380 nM in data set [3] and 5800 nM in [4].
Turning to `CCCCCCCCCCC(O)(P(=O)(O)O)P(=O)(O)O`, the CC50 in [5] was over 826000 nM. Besides, the half-inhibitory concentration (IC50) in [6] is 1700 nM; in data set [3], 280 nM; in data set [8], 1200 nM; in data set [9] it was 1100 nM. The selectivity ratio in data set [7] is over 2950.
`CCCCCCCCCC(O)(P(=O)(O)O)P(=O)(O)O`: in [5], the CC50 was over 892000 nM. The half-maximal inhibitory concentration (IC50) turned out to be 570 nM in data set [10], 1900 nM in data set [11], 550 nM in data set [3] and 1700 nM in data set [12]. Moreover, the selectivity ratio in [7] is over 1620.
Turning to `O=P(O)(O)C(O)(Cn1ccnc1)P(=O)(O)O` [ZOLEDRONIC ACID], in data set [5], the CC50 stood at 63700 nM. In addition, the IC50 in [13] was found to be 7800 nM; in data set [3] it was 790 nM; in data set [14], 7800 nM; in data set [15], 8300 nM. For the same compound, in data set [7], the selectivity ratio is 80.9.
